# KCNK9 block: KCNK9 potassium channel inhibitors, primary screen, HEK293 cells, thallium flux; AID 488922, 2010; FluxOR thallium flux fluorescence; hits give low values; Potassium channel subfamily K member 9 (Homo sapiens), Q9NPC2; B-score at 10 µM; 1.2% of 310,000 active;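 active means ratio B-score over 3 SD below the library mean, with starting fluorescence within 5 SD of its mean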;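 further: negative B-score means less thallium flux so channel inhibition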
# KCNQ1 act: potentiators or activators of KCNQ1 channel, primary screen, cell-based, thallium flux, high-throughput; Potassium voltage-gated channel subfamily KQT member 1 (Homo sapiens), P51787; B-score at 10 µM; AID 2648, 2010; 0.35% of 310,000 active; CHO-K1 KCNQ1, thallium flux FluxOR fluorescence; hits give high values;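 active means fluorescence ratio B-score, a plate-corrected score, at least three library SD, with initial intensity B-score within 5 SD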
# Target sequence (P51787 whole entry, looked up): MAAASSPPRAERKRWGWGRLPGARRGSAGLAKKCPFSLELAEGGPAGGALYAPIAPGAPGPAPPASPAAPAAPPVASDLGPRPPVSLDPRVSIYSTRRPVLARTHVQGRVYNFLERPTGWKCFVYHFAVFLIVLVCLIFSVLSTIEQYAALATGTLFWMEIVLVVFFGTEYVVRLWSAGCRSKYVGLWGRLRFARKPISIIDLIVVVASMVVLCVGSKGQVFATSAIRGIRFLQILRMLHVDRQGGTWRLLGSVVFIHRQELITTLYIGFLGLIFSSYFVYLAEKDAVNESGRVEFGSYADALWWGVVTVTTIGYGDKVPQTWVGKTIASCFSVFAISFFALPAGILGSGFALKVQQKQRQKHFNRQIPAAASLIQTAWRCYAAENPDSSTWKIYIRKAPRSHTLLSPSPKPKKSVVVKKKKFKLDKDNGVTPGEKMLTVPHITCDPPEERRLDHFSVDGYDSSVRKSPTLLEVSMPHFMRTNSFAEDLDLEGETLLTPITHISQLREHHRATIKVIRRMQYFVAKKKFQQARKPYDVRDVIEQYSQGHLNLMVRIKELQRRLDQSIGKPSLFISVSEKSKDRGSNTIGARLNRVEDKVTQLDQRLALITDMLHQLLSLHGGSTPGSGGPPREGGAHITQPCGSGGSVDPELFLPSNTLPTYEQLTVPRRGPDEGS
#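 assay system = KCNQ1-transfected CHO-K1 cells | medium = assay buffer with matched DMSO | probe or stimulus = depolarizing K+/Tl+ stimulus, K2SO4 and Tl2SO4 each 12.5 mM in 5x stock | dosing = single dose | incubation = dye 90 min, compound 20 min, room temperature | detection = kinetic FluxOR fluorescence, 10 s baseline plus 110 s post-stimulus | evaluation = ratio B score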
# KCNQ1 inh: inhibitors of human KCNQ1 channel, primary screen, cell-based, thallium flux, high-throughput; AID 2642, 2010; B-score at 10 µM; CHO-K1 KCNQ1, FluxOR thallium flux fluorescence; hits give high values; 1.3% of 310,000 active;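 active means compounds whose thallium flux B-score, printed positive for inhibition, exceeds three library SD while starting fluorescence stays within three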;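 further: channel opened by potassium depolarization with thallium stimulus after 20 min compound exposure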
# hERG rescue: hERG rescue from dofetilide block, primary screen, cell-based, CHO-hERG, FluxOR thallium flux, dofetilide IC70 | Voltage-gated inwardly rectifying potassium channel KCNH2 (Homo sapiens), Q12809 | dofetilide IC70 present | activation (rescue from dofetilide block), less the hit threshold, % at 10 µM | 0.51% of 310,000 active;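 active means activation above the mean of controls blocked by dofetilide plus 5 SD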;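 further: thallium influx through hERG after potassium depolarization seen as dye fluorescence rise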
# Kir21 block: inhibitors of mouse Kir2.1 inward-rectifier potassium channel; Inward rectifier potassium channel 2 (Mus musculus), P35561; HEK293-Kir2.1, FluxOR thallium flux fluorescence; hits give low values; B-score at 10 µM; 0.85% of 310,000 active; AID 1672, 2009;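 active means fluorescence ratio B-score at or below minus 3 SD of library scores, with starting-brightness B-score within 2 SD, cut at about -4.2 in these data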;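 further: channel flux triggered by added potassium and thallium sulfate stimulus; B-score of peak minus minimum fluorescence over baseline after thallium stimulus; more negative B-score means stronger Kir2.1 block with less thallium influx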
# KCNK3 block: human KCNK3 channel inhibitors, primary screen, CHO cells, FluxOR thallium flux, B-score. Potassium channel subfamily K member 3 (Homo sapiens), O14649. FluxOR fluorescence; hits give low values. B-score at 10 µM. 0.84% of 340,000 active;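 active means B-score under library mean minus 4 SD, starting fluorescence ratio at most library mean plus 5 SD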;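 further: more negative B-score means stronger inhibition of thallium flux through KCNK3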
# Numbers stand for hits; - = inactive; . = not tested or not shown. In the library only some 3.8% were active in any assay of this set; here they are far more common.
SMILES,KCNK9 block,KCNQ1 act,KCNQ1 inh,hERG rescue,Kir21 block,KCNK3 block
CC(NCCS(=O)(=O)c1ccc(Cl)cc1)c1cccc(Cl)c1 (centres undefined),-,-,-,-,-13,-
CCOCC(O)CNc1ccccc1 (centres undefined),-,-,-,5.4,-,-
CC1(C)NC(=O)NC2(C)NC(=O)NC(C)(C)C12 (centres undefined),-,-,-,-,-,-
Cc1onc(-c2ccccc2)c1C(=O)NC(=S)Nc1sc2c(c1C#N)CCC(C)C2 (centres undefined),-,21,-,15,-,-
Cc1ncc(CO)c(/C=N/NC(=S)Nc2cccc(Cl)c2)c1O,-,-,6,-,-,-
O=C(Cc1ccc(S(=O)(=O)N2CCOCC2)s1)NCCOc1ccccc1,-,-,-,-,-,-
CCN(CC)CCN(C(=O)c1cc2ccccc2cc1OC)c1nc2ccc(OC)cc2s1,-,-,9,-,-,-
CC(C)(C)CC(=O)Nc1ccccc1N1CCN(c2ccccc2)CC1,-,-,-,-,-,-
CSC(=S)N/N=C(\C)c1ccccc1,-,45,-,20,-,-
Cc1nc(N2CCOCC2)c2c(C)c(C(=O)Nc3ccccc3Cl)sc2n1,-,-,-,-,-,-
OC1(c2ccc(Br)cc2)CCN(Cc2cccc(Br)c2)CC1,-,-,-,-,-11,-
COc1ccccc1NC(=O)CSCc1cc(=O)n2ccsc2n1,-,-,-,-,-,-
O=C1OC(c2ccc3c(c2)OCO3)N(C(=O)c2ccc(Cl)c(Cl)c2)c2ccccc21 (centres undefined),-7.5,-,-,-,-,-
CCCC(=O)c1ccc2c(c1)OCCO2,-,-,-,-,-,-
CCC(Sc1ncccc1C(=O)Oc1cccc([N+](=O)[O-])c1)C(=O)Nc1ccccc1OC (centres undefined),-7.9,-,-,-,-,-
COc1ccccc1NC(=O)C(C)OC(=O)CCCOc1ccccc1 (centres undefined),-,-,-,-,-4.82,-
COc1cccc2cc(C(=O)NCc3ccc(Cl)cc3)c(=O)oc12,-,-,-,-,-,-
Cc1cc(C(C)(C)C)cc(C)c1C[n+]1ccc2ccccc2c1,-,-,7,-,-,-
CC(C)CN(CC(C)C)C(=O)COn1nnc2ccc(S(=O)(=O)N3CCOCC3)cc21,.,.,.,.,.,-
CCN(CC)c1nc2ccccc2nc1C(C#N)C(=O)NCCCOC (centres undefined),-,-,-,-,-,-
COc1ccc(NC2CCCN(C(=O)CCc3scnc3C)C2)cc1 (centres undefined),-,-,-,-,-,-
CCOC(=O)c1c(C)oc2ccc(OCC(N)=O)cc12,-,-,-,-,-,-
COCCn1c(SCC(=O)Nc2ccc(S(=O)(=O)N(C)C)cc2)nc2ccccc21,-,-,-,-,-,-
COc1ccc(-c2cc(-c3nnc(-c4ccncc4)o3)c3ccccc3n2)cc1,-,-,-,-,-,-
CCn1c2ccccc2c2cc(/C=N/NC(=O)c3ccccc3)ccc21,-,-,-,6.4,-,-
SMILES,KCNK9 block,KCNQ1 act,KCNQ1 inh,hERG rescue,Kir21 block,KCNK3 block
COc1cc(CNCc2ccc(SC)cc2)cc(OC)c1,-,-,-,-,-5.19,-
N#C/C(=C\c1cccnc1)C(=O)Nc1cccc2ccccc12,-,-,-,-,-4.5,-
C/C(=N/Nc1nc(-c2ccccc2F)nc2ccccc12)c1ccccc1O,-7.3,-,7,-,-,-
CCOC(=O)N1CCN(c2nc3ccccc3nc2C(C#N)C(=O)NCCc2ccccc2)CC1 (centres undefined),-,-,8,-,-,-
COc1cccc(-c2nc(NC(C)C)c3ccccc3n2)c1O,-,-,-,-,-,-
CCOC(=O)N1CCN(c2nc(N(c3ccccc3)c3ccccc3)nc(-n3ccnc3)n2)CC1,-,-,8,-,-,.
c1ccc(CN2CCN(c3nc(-c4ccccn4)nc4ccccc34)CC2)cc1,-,-,-,-,-,-
COc1cccc(CC2(CO)CCN(C(=O)NC3CCCCC3)CC2)c1,-,-,-,8.7,-,-
COc1ccc(C(=O)N/N=C(/C)c2cccc(NC(=O)c3ccccc3F)c2)cc1,-,-,-,-,-,-
Cn1c2ccccc2c2cc(/C=N/NC(=O)c3cc(O)cc(O)c3)ccc21,-,-,-,-,-,-
CCNc1ccc(C(=O)NN=C2CCCC2)cc1[N+](=O)[O-],-,-,-,-,-,-
NC(=S)N=Nc1c(O)n(CCCl)c2ccccc12,-,-,-,-,-,-
O=C(CCC(=O)OCC(=O)c1ccc(Br)cc1)Nc1ccc(Br)c2cccnc12,-,-,-,-,-,-
CC1N(C)c2cc(NC(=O)c3cccs3)c(P(=O)(Nc3ccc([N+](=O)[O-])cc3)N3CCOCC3)cc2C1(C)C (centres undefined),-7.2,-,-,-,-,-
O=C(N/N=C/c1ccc(-c2ccccc2)o1)c1ccccc1O,-,8,-,-,-,-
C[C@H](NC(=O)c1nc[nH]c1C(=O)N[C@H](C)c1ccccc1)C(=O)OC(C)(C)C,-,-,-,-,-,-
CCC(C)n1c(SC(C)C#N)nc2ccccc2c1=O (centres undefined),-,-,-,5.0,-,-
Cc1ccc(-c2csc3ncnc(SCC(=O)NCc4ccc5c(c4)OCO5)c23)cc1,-,-,-,-,-,-
CCOC(=O)C1=C(CSc2nc(-c3ccncc3)ccc2C#N)OC(N)=C(C#N)C1c1ccc(OC)cc1 (centres undefined),-7.9,-,-,-,-,-
O=C(CCn1nnc2ccccc21)OCC(=O)c1ccc(F)cc1,-,-,-,-,-,-
O=C1C=CC(=O)c2c(O)c(N3CCN(CCO)CC3)c(Cl)c(O)c21,.,.,.,.,.,-11
COc1ccccc1CN(C)C(=O)c1sccc1-c1ccccc1,-,-,-,-,-5.4,-
COc1ccc(C(C)=O)cc1CSc1nc2ccccc2c(=O)n1-c1ccccc1,-,-,-,-,-,-
Cc1ccc(S(=O)(=O)N(CC(=O)N/N=C/c2ccco2)Cc2ccccc2)cc1,-,-,-,-,-,-
Cc1cc(C)cc(-n2c(C)cc(/C=N\NC(=O)COc3cccc4cccnc34)c2C)c1,-,-,7,-,-,-
COc1ccccc1NC(=O)/C(=N/OCc1ccc(F)cc1)C(C)=O,-,-,-,-,-,-
CC1(C)O[C@@H]2[C@H](O1)[C@@H](CO)O[C@H]2n1ccc(=O)[nH]c1=O,.,.,.,.,.,-
CC(c1cccs1)N(Cc1ccco1)C(=S)Nc1ccc(F)c(Cl)c1 (centres undefined),-,-,10,-,-,-
COc1ccc(C(=O)C2CCCN(C(=O)c3ccccc3C(C)=O)C2)cc1F (centres undefined),-,-,-,-,-,-

# Assay outcomes (PubChem BioAssay)
